What is called IC50 is the concentration that inhibits the measured activity by half. Lower therefore signals greater potency in that assay.

≈ marks a conversion by molar mass, not a printed value.

Data on ten compounds can be found in ChEMBL document CHEMBL1130421, “A facile, alternative synthesis of 4'-thioarabinonucleosides and their biological activities” (J Med Chem, 1997).

For the first assay, the system named is Human alphaherpesvirus 3. As to the kind of experiment: Antiviral activity against varicella zoster virus (VZV) Oka strain in HEL ([…]) cells. The class given is functional. The note with it: Human alphaherpesvirus 3, HEL; read-out: ED50 (the source's name).
With `O=c1[nH]c(=O)n([C@@H]2S[C@H](CO)[C@@H](O)[C@@H]2O)cc1I`, the EC50 was 27.1 mg/L (≈ 70.2 µM).

Consider `Nc1ncnc2c1ncn2[C@@H]1S[C@H](CO)[C@@H](O)[C@@H]1O`, for which the EC50 worked out at 1.85 mg/L (≈ 6.53 µM).

Take `Cc1cn([C@H]2S[C@H](CO)[C@@H](O)[C@@H]2O)c(=O)[nH]c1=O`: the EC50 was > 50 mg/L.

On to `CCc1cn([C@@H]2S[C@H](CO)[C@@H](O)[C@@H]2O)c(=O)[nH]c1=O`, for which the EC50 was > 50 mg/L.

As for `Nc1nc(N)c2ncn([C@@H]3S[C@H](CO)[C@@H](O)[C@@H]3O)c2n1`, the EC50 was found to be 0.11 mg/L (≈ 0.369 µM).

Regarding `Nc1nc2c(ncn2COC(CO)CO)c(=O)[nH]1` [GANCICLOVIR], the EC50 worked out at 0.21 mg/L (≈ 0.823 µM).

For the compound `O=c1[nH]c(=O)n([C@@H]2O[C@H](CO)[C@@H](O)[C@@H]2O)cc1/C=C/Br` [SORIVUDINE], the EC50 turned out to be 0.0013 mg/L (≈ 0.00372 µM).

For `Nc1ncnc2c1ncn2[C@@H]1O[C@H](CO)[C@@H](O)[C@@H]1O` [VIDARABINE], the EC50 was found to be 1.17 mg/L (≈ 4.38 µM).

For the next assay, the system named is CCRF-HSB-2. Put plainly: Antiproliferative effects on CCRF-HSB-2 (human leukemia) cells. The class given is functional, cell-based.
Conditions: not given
The gist of the method: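 CCRF-HSB-2 cells at 1.1 × 10⁵ cells/mL in RPMI 1640 + 10% FBS. Compound added in medium or PBS as serial 0.5 log₁₀ dilutions. Incubated 3 days at 37 °C, 5% CO₂. MTT then added for another 4 h; formazan solubilized in acidic DMF/SDS. A570 read against 690 nm reference. IC50 read graphically from dose-inhibition curve.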
On to `O=c1[nH]c(=O)n([C@@H]2S[C@H](CO)[C@@H](O)[C@@H]2O)cc1I`, for which the IC50 was > 100 mg/L.

In the case of `Nc1ncnc2c1ncn2[C@@H]1S[C@H](CO)[C@@H](O)[C@@H]1O`, 14.8 mg/L (≈ 52.2 µM) corresponded to half-maximal inhibition (IC50).

Turning to `Cc1cn([C@H]2S[C@H](CO)[C@@H](O)[C@@H]2O)c(=O)[nH]c1=O`, the midpoint of inhibition, the IC50, lay at 42 mg/L (≈ 153 µM).

Consider `CCc1cn([C@@H]2S[C@H](CO)[C@@H](O)[C@@H]2O)c(=O)[nH]c1=O`, for which the IC50 is > 100 mg/L.

On to `Nc1nc(N)c2ncn([C@@H]3S[C@H](CO)[C@@H](O)[C@@H]3O)c2n1`, for which the 50% inhibitory concentration (IC50) amounted to 0.2 mg/L (≈ 0.67 µM).

For the compound `Nc1nc2c(ncn2COCCO)c(=O)[nH]1` [ACYCLOVIR], the IC50 was > 100 mg/L.

Compound `Nc1ccn([C@@H]2O[C@H](CO)[C@@H](O)[C@@H]2O)c(=O)n1` [CYTARABINE] had a 50% inhibitory concentration (IC50) of 0.0086 mg/L (≈ 0.0354 µM).

`Nc1nc2c(ncn2COC(CO)CO)c(=O)[nH]1` [GANCICLOVIR] showed an IC50 of 17 mg/L (≈ 66.6 µM).

On to `O=c1[nH]c(=O)n([C@@H]2O[C@H](CO)[C@@H](O)[C@@H]2O)cc1/C=C/Br` [SORIVUDINE], for which the IC50 was > 100 mg/L.

In the case of `Nc1ncnc2c1ncn2[C@@H]1O[C@H](CO)[C@@H](O)[C@@H]1O` [VIDARABINE], half-maximal inhibition (IC50) was put at 12.9 mg/L (≈ 48.3 µM).

In another assay the test system is Human betaherpesvirus 5. Put plainly: Antiviral activity against human cytomegalovirus (HCMV) AD 169 strain HEL ([…]) cells. In kind it is functional. The note with it: Human betaherpesvirus 5, HEL; read-out: ED50 (the source's name). The gist of the method:
(§1)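 Plaque reduction assay in HEL cells. Strains: HSV-1 VR-3, HSV-2 MS, HCMV AD 169. Run as described earlier.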
On to `O=c1[nH]c(=O)n([C@@H]2S[C@H](CO)[C@@H](O)[C@@H]2O)cc1I`, for which the EC50 is > 50 mg/L.

With `Nc1ncnc2c1ncn2[C@@H]1S[C@H](CO)[C@@H](O)[C@@H]1O`, the EC50 was 1.36 mg/L (≈ 4.8 µM).

Consider `Cc1cn([C@H]2S[C@H](CO)[C@@H](O)[C@@H]2O)c(=O)[nH]c1=O`, for which the EC50 is > 50 mg/L.

Turning to `CCc1cn([C@@H]2S[C@H](CO)[C@@H](O)[C@@H]2O)c(=O)[nH]c1=O`, the EC50 was > 50 mg/L.

Take `Nc1nc(N)c2ncn([C@@H]3S[C@H](CO)[C@@H](O)[C@@H]3O)c2n1`: the EC50 was found to be 0.022 mg/L (≈ 0.0737 µM).

Regarding `Nc1nc2c(ncn2COCCO)c(=O)[nH]1` [ACYCLOVIR], the EC50 amounted to 6.9 mg/L (≈ 30.6 µM).

For the compound `Nc1nc2c(ncn2COC(CO)CO)c(=O)[nH]1` [GANCICLOVIR], the EC50 was found to be 0.21 mg/L (≈ 0.823 µM).

As to `O=c1[nH]c(=O)n([C@@H]2O[C@H](CO)[C@@H](O)[C@@H]2O)cc1/C=C/Br` [SORIVUDINE], the EC50 was > 50 mg/L.

`Nc1ncnc2c1ncn2[C@@H]1O[C@H](CO)[C@@H](O)[C@@H]1O` [VIDARABINE]: the EC50 was 6.45 mg/L (≈ 24.1 µM).

For another assay, the system named is Human alphaherpesvirus 1. Put plainly: Antiviral activity against herpes simplex virus-1 VR-3 strain in HEL ([…]) cells. The class given is functional. The note with it: Human alphaherpesvirus 1, HEL; read-out: ED50 (the source's name). The gist of the method: as §1
`O=c1[nH]c(=O)n([C@@H]2S[C@H](CO)[C@@H](O)[C@@H]2O)cc1I`: the EC50 came to 3.5 mg/L (≈ 9.06 µM).

For the compound `Nc1ncnc2c1ncn2[C@@H]1S[C@H](CO)[C@@H](O)[C@@H]1O`, the EC50 came out at 18.4 mg/L (≈ 64.9 µM).

Turning to `Cc1cn([C@H]2S[C@H](CO)[C@@H](O)[C@@H]2O)c(=O)[nH]c1=O`, the EC50 is > 100 mg/L.

As to `CCc1cn([C@@H]2S[C@H](CO)[C@@H](O)[C@@H]2O)c(=O)[nH]c1=O`, the EC50 is 0.43 mg/L (≈ 1.49 µM).

Turning to `Nc1nc(N)c2ncn([C@@H]3S[C@H](CO)[C@@H](O)[C@@H]3O)c2n1`, the EC50 is 0.52 mg/L (≈ 1.74 µM).

With `Nc1nc2c(ncn2COCCO)c(=O)[nH]1` [ACYCLOVIR], the EC50 turned out to be 0.14 mg/L (≈ 0.622 µM).

With `Nc1nc2c(ncn2COC(CO)CO)c(=O)[nH]1` [GANCICLOVIR], the EC50 is 0.016 mg/L (≈ 0.0627 µM).

For `O=c1[nH]c(=O)n([C@@H]2O[C@H](CO)[C@@H](O)[C@@H]2O)cc1/C=C/Br` [SORIVUDINE], the EC50 came to 0.036 mg/L (≈ 0.103 µM).

Take `Nc1ncnc2c1ncn2[C@@H]1O[C@H](CO)[C@@H](O)[C@@H]1O` [VIDARABINE]: the EC50 was 17.1 mg/L (≈ 64 µM).

The next assay has as its system Human alphaherpesvirus 2. Put plainly: Antiviral activity against herpes simplex virus-2 (HSV-2) Ms strain in HEL ([…]) cells. The following applies: Human alphaherpesvirus 2, HEL; read-out: ED50 (the source's name). In kind it is functional. The method, boiled down:
as §1
Turning to `O=c1[nH]c(=O)n([C@@H]2S[C@H](CO)[C@@H](O)[C@@H]2O)cc1I`, the EC50 turned out to be 13.6 mg/L (≈ 35.2 µM).

Regarding `Nc1ncnc2c1ncn2[C@@H]1S[C@H](CO)[C@@H](O)[C@@H]1O`, the EC50 worked out at 13.5 mg/L (≈ 47.7 µM).

With `Cc1cn([C@H]2S[C@H](CO)[C@@H](O)[C@@H]2O)c(=O)[nH]c1=O`, the EC50 is > 100 mg/L.

With `CCc1cn([C@@H]2S[C@H](CO)[C@@H](O)[C@@H]2O)c(=O)[nH]c1=O`, the EC50 turned out to be 6.5 mg/L (≈ 22.5 µM).

As for `Nc1nc(N)c2ncn([C@@H]3S[C@H](CO)[C@@H](O)[C@@H]3O)c2n1`, the EC50 came to 0.4 mg/L (≈ 1.34 µM).

On to `Nc1nc2c(ncn2COCCO)c(=O)[nH]1` [ACYCLOVIR], for which the EC50 is 0.23 mg/L (≈ 1.02 µM).

As for `Nc1nc2c(ncn2COC(CO)CO)c(=O)[nH]1` [GANCICLOVIR], the EC50 was 0.039 mg/L (≈ 0.153 µM).

Take `O=c1[nH]c(=O)n([C@@H]2O[C@H](CO)[C@@H](O)[C@@H]2O)cc1/C=C/Br` [SORIVUDINE]: the EC50 is 62 mg/L (≈ 178 µM).

Turning to `Nc1ncnc2c1ncn2[C@@H]1O[C@H](CO)[C@@H](O)[C@@H]1O` [VIDARABINE], the EC50 came to 6.6 mg/L (≈ 24.7 µM).
